Test results reported in publication PMC9977399 (Chemical Science, 2023).

Key:
[1] = test system: lamin A processing in staurosporine-treated Jurkat T cells; assay: western blot of lamin A processing upon inhibitor treatment; format: cell-based, human; details: inhibitor 5 or 25 μM, 2 h preincubation, staurosporine 5 μM, 4 h
In short: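 Low-passage Jurkat T cells (100000 per 0.5 mL) were pretreated 2 h with inhibitor (5 or 25 μM, 1% DMSO; control 1% DMSO), then given staurosporine 5 μM for 4 or 8 h. Lysates were boiled in SDS/DTT and run on 4–12% Bis-Tris SDS–PAGE, then nitrocellulose, blocked with 2% BSA/TBS-T. Primary antibodies (caspase 3, PARP, caspase 6, lamin A/C; 1:1000, overnight 4 °C) were followed by fluorescent secondaries. Bands were quantified from 700/800 nm scans.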

caspase 6 [2] = biological target: T1, caspase 6 (Homo sapiens, UniProt P55212); assay: kinetic of AIE substrates; format: biochemical; details: caspases 3 and 6 at 10 nM or 50 nM, ex 312/em 450 nm, 30 min
T1 sequence (P55212 24-179 limits assumed): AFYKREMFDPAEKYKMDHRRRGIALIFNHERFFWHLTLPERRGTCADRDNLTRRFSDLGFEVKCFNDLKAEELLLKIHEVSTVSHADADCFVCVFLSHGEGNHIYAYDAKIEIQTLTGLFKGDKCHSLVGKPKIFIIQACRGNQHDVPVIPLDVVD
T1 sequence (P55212 194-293 limits assumed): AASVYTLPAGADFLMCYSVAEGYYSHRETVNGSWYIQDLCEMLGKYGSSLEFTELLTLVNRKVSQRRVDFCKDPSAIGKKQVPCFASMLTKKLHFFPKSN
In short: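 Recombinant human caspases 3 and 6 were active-site titrated with zVAD-fmk and used at 10 or 50 nM. Buffer: 10% w/v sucrose, 20 mM PIPES, 10 mM NaCl, 1 mM EDTA, 10 mM DTT, pH 7.2–7.4. Enzyme was preincubated 15 min, then added to AIE substrates from DMSO at varied final concentrations, 37 °C. Relative hydrolysis rate came from the linear fluorescence segment. At least three replicates, mean ± SD.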

caspase 6 [3] = biological target: T1, caspase 6; assay: kobs/I inhibition parameter of AOMK inhibitors; format: biochemical; details: substrate Ac-VEID-ACC 100 μM, 37 °C
In short: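 Recombinant human caspase 6 was active-site titrated with zVAD-fmk and preactivated 15 min at 37 °C in sucrose/PIPES/NaCl/EDTA/DTT buffer, pH 7.2–7.4. Serial inhibitor dilutions with substrate were pre-equilibrated 15 min at 37 °C, then enzyme was added. ACC fluorescence (ex 355/em 460 nm) was read for 30 min from start under pseudo-first-order conditions. Second-order kobs/I: at least three independent runs, mean ± SD.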

caspase 10 = biological target: T2, caspase 10 (Homo sapiens, UniProt Q92851); assay: kobs/I inhibition parameter of AOMK inhibitors; format: biochemical; details: substrate Ac-LEHD-ACC 100 μM, 37 °C
T2 sequence (Q92851 220-415 limits assumed): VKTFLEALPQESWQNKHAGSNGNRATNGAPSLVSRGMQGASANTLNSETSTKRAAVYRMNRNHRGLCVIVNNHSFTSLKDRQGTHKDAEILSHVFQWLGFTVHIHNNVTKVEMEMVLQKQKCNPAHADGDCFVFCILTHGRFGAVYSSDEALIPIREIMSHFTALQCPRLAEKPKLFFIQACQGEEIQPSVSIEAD
T2 sequence (Q92851 416-521 limits assumed): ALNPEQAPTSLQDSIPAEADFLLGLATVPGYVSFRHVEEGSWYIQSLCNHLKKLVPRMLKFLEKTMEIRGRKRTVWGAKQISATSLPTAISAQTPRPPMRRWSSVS
In short: (§1)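 Recombinant human caspases 8, 9 or 10 were active-site titrated with zVAD-fmk and preactivated 15 min at 37 °C. Buffer: sucrose/PIPES/NaCl/EDTA/DTT, pH 7.2–7.4, plus 0.75 M sodium citrate to dimerise. Inhibitor dilutions were mixed with substrate and held 15 min at 37 °C before enzyme addition. Fluorescence (ex 355/em 460 nm) was followed 30 min; pseudo-first-order kobs/I from ≥3 experiments, mean ± SD.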

caspase 8 = caspase 8 (Homo sapiens, UniProt Q14790); assay: kobs/I inhibition parameter of AOMK inhibitors; format: biochemical; details: substrate Ac-LEHD-ACC 100 μM, 37 °C
caspase 8, sequence (Q14790 217-374 limits assumed): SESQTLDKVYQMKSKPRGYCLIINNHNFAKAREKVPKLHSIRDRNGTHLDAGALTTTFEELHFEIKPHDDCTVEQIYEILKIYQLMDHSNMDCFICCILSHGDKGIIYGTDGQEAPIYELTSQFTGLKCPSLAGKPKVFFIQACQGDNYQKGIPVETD
caspase 8, sequence (Q14790 385-479 limits assumed): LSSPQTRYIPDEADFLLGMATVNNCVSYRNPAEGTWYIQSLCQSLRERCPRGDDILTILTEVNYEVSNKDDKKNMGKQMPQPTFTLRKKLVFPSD
In short: as §1

caspase 9 = biological target: T3, caspase 9 (Homo sapiens, UniProt P55211); assay: kobs/I inhibition parameter of AOMK inhibitors; format: biochemical; details: substrate Ac-LEHD-ACC 100 μM, 37 °C
T3 sequence (P55211 1-315 limits assumed): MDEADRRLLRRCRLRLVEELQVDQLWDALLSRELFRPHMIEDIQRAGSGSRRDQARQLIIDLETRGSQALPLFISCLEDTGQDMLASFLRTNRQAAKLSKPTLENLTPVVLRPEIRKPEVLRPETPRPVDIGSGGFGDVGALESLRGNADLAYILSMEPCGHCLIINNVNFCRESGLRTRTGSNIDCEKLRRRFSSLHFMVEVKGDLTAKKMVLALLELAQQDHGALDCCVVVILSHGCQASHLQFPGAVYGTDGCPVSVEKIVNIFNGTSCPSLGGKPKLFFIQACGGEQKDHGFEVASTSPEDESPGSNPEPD
T3 sequence (P55211 331-416 limits assumed): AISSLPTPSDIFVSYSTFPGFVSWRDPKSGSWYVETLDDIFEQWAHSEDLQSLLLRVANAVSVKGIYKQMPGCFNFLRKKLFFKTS
In short: as §1

[4] = test system: lamin A processing in staurosporine-treated Jurkat T cells; assay: mass cytometry, anti-lamin A; format: cell-based, human; details: inhibitor 5 or 25 μM, 2 h preincubation, staurosporine 5 μM, 4 h
In short: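 Jurkat T cells (1,000,000 per 0.5 mL) were pretreated 2 h with inhibitor (5 or 25 μM), then given staurosporine 5 μM for 4 h. Cells were fixed in 4% PFA (20 min, 4 °C), Perm-S permeabilised and stained 2 h RT with metal-tagged antibodies (lamin A 142Nd, cleaved PARP 143Nd, caspase 6 159Tb, cleaved caspase 3 172Yb). Ir191/193 DNA stain followed; CyTOF acquisition within 12 h.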

| selectivity for caspase 6 over caspase 3 (AIE substrate hydrolysis) (caspase 6 [2]) | potency toward caspase 6 (kobs/I, in words) (caspase 6 [3]) | inhibition of apical caspase 10 (in words) (caspase 10) | inhibition of apical caspase 8 (in words) (caspase 8) | inhibition of apical caspase 9 (in words) (caspase 9) | Substance | prevention of lamin A cleavage (western blot) [1] | effect on lamin A processing (mass cytometry) [4] |
| --- | --- | --- | --- | --- | --- | --- | --- |
|  |  |  |  |  | Ac-EVEID-AOMK | only partially effective in preventing lamin A cleavage |  |
| very high selectivity over caspase 3 |  |  |  |  | Ac-EVEID-K(T PE )-NH2 [Ac-EVEID-K-TPE] |  |  |
|  | most potent inhibitors of caspase 6 |  |  |  | Ac-EVEhFD-AOMK | only partially effective in preventing lamin A cleavage |  |
|  | most potent inhibitors of caspase 6 | poor inhibitor | poor inhibitor | poor inhibitor | Ac-hFVEID-AOMK | largely prevent lamin A | efficiently block lamin A processing |
